Compound activity deposited in PubChem BioAssay by Broad Institute.
T cruzi growth-1 – inhibitors of T. cruzi proliferation | T. cruzi beta-gal in NIH3T3, GalScreen luminescence, 90 h | inhibition, % at 8.34 µM | actives 5.9% (n = 77,000);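 active means mean inhibition above about 93%, with at least 55% of replicates each passing it, limit read from the data, passing the limit was not always enough; inconclusive means only one of those two conditions holds; inactive means neither condition holds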
GASC1 inh – KDM4C (human) demethylase inhibition. Q9H3R0. GST-KDM4C 2-372, H3K9me3 peptide, LANCE TR-FRET. inhibition, % at 12.5 µM. actives 0.15% (n = 96,000);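 active means mean replicate inhibition above about 25%, with at least 55% of replicates also reaching it, limit read from the data, passing the limit was not always enough; inconclusive means only one of those two conditions met; inactive means neither condition met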
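reagent = H3K9me3 peptide substrate, Fe(II), 2-oxoglutarate | system = GST-tagged GASC-1 (JMJD2C) catalytic fragment, aa 2-372 | amount = enzyme final amount 10 nM | read-out = Fall in 671/618 emission ratio as inhibition | medium = HEPES buffer, pH 7.5, plus ascorbate | schedule = 30 min reaction, 60 min detection, RT | measured by = LANCE TR-FRET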
IDH1 mut inh – blocks human IDH1 R132H reductase activity. actives 0.18% (n = 70,000). AID 624101. O75874. inhibition, % at 10 µM. diaphorase/resazurin fluorescence, 60 min; in the data active means inhibition above about 34%; inconclusive means no clear call, values can overlap the other calls; inactive means below about 11%
Target sequence (O75874 whole entry R132H): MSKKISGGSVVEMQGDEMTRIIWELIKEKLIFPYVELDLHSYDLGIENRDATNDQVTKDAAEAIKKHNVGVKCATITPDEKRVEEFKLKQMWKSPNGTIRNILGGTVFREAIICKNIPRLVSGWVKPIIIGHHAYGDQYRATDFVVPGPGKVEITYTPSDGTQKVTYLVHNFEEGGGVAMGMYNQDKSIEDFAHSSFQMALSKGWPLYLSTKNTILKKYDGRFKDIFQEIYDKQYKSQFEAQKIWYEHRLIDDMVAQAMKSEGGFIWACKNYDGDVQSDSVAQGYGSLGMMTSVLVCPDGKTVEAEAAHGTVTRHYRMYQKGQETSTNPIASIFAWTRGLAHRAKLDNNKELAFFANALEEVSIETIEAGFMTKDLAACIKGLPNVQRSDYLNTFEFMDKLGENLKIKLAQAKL
T cruzi growth-2 – Trypanosoma cruzi proliferation inhibition; T. cruzi beta-gal in NIH3T3, GalScreen luminescence, 90 h; actives 72% (n = 5,600); AID 651739; shares compounds with T cruzi growth-1; inhibition, % at 8.35 µM;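 active means mean replicate inhibition above about 95% and at least 55% of replicates individually reaching it, limit read from the data; inconclusive means only one of the two criteria is met; inactive means neither criterion is met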
T cruzi growth-3 – inhibitors of T. cruzi proliferation; shares compounds with T cruzi growth-1; T. cruzi beta-gal in NIH3T3, GalScreen luminescence, 90 h; inhibition, % at 2.09 µM; actives 21% (n = 5,600);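 active means mean inhibition above about 95%, with at least 55% of replicates also reaching it, limit read from the data; inconclusive means meets just one of the two conditions; inactive means meets neither condition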
NIH3T3 tox – kills mouse NIH/3T3 fibroblasts. actives 14% (n = 5,600). NIH/3T3 viability, CellTiter-Glo ATP luminescence, 90 h. shares compounds with T cruzi growth-1. AID 651742. cytotoxicity (signal decrease), % at 8.35 µM;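 active means mean signal decrease across replicates above about 35% based on untreated-well scatter, with enough replicates individually passing, limit read from the data; inconclusive means no rule stated though some were filed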
3T3 cytotox 2 – kills mouse NIH/3T3 fibroblasts; shares compounds with T cruzi growth-1; NIH/3T3 viability, CellTiter-Glo ATP luminescence, 90 h; inhibition, % at 24.9 µM; actives 56% (n = 5,600);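 active means mean loss of cell viability signal at or above a set limit, and enough replicates individually reaching it; inconclusive means meets only the mean limit or only the replicate share; inactive means meets neither condition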
Hits are given with their value; i = inactive; ? = inconclusive; nt = no result shown. Shown is part of a subset that was picked to be rich in hits.

SMILES	T cruzi growth-1	GASC1 inh	IDH1 mut inh	T cruzi growth-2	T cruzi growth-3	NIH3T3 tox	3T3 cytotox 2
O=S(=O)(c1ccc(F)cc1)N1CCCCN2[C@H](C1)[C@@H](c1ccc(-c3ccccc3F)cc1)[C@@H]2CO	107	nt	nt	101	i	i	42
CC(C)CC#Cc1ccc2c(c1)O[C@@H](CN(C)C(=O)c1ccccc1F)[C@H](C)CN([C@@H](C)CO)S2(=O)=O	104.8	i	i	106.5	106.2	?	105.5
CCn1c(SCc2nc3ccccc3c(=O)[nH]2)nnc1-c1ccccc1C	nt	nt	i	nt	nt	nt	nt
Cc1ccc(S(=O)(=O)Nc2ccc3c(c2)CC(=O)N([C@@H](C)CO)C[C@@H](C)[C@H](CN(C)C(=O)NC2CCCCC2)O3)cc1	i	i	i	nt	nt	nt	nt
CC(C)NC(=O)Nc1ccc2c(c1)C(=O)N([C@H](C)CO)C[C@@H](C)[C@H](CN(C)Cc1ccc3c(c1)OCO3)OCCCC[C@@H](C)O2	i	i	nt	nt	nt	nt	nt
C[C@@H]1CN([C@@H](C)CO)C(=O)c2c(c3ccccc3n2C)-c2ccccc2CO[C@H]1CN(C)Cc1ccc(O)cc1	nt	i	nt	nt	nt	nt	nt
C[C@@H]1CCCCO[C@H](CN(C)Cc2ccc3c(c2)OCO3)[C@@H](C)CN([C@@H](C)CO)C(=O)c2cc(NC(=O)Nc3ccc(C(F)(F)F)cc3)ccc2O1	?	nt	nt	97.5	116.0	117.5	104.3
C[C@@H]1CN([C@@H](C)CO)C(=O)Cc2cc(NC(=O)Nc3cccc4ccccc34)ccc2O[C@H]1CN(C)Cc1ccc(-c2ccccc2)cc1	107	i	i	102	106	i	i
COc1cccc(CN2CCCCN3[C@H](C2)[C@@H](c2ccc(-c4cccnc4)cc2)[C@@H]3CO)c1	i	i	nt	nt	nt	nt	nt
CCCC#Cc1cnc2c(c1)C(=O)N([C@H](C)CO)C[C@@H](C)[C@@H](CN(C)S(=O)(=O)c1cccc(OC)c1)O2	104	i	i	99	i	37	65
C[C@@H]1CN([C@@H](C)CO)C(=O)c2cc(NC(=O)Cn3cnnn3)ccc2O[C@@H]1CN(C)Cc1ccncc1	i	i	i	nt	nt	nt	nt
C[C@H]1CN([C@@H](C)CO)C(=O)c2cccc(NC(=O)Nc3ccc(C(F)(F)F)cc3)c2O[C@@H]1CN(C)Cc1ccc(Oc2ccccc2)cc1	126.8	i	i	95.8	i	i	105.2
C[C@H]1CN([C@@H](C)CO)S(=O)(=O)c2ccc(C3=CCCC3)cc2O[C@H]1CN(C)C(=O)CC1CC1	i	i	i	nt	nt	nt	nt
COc1ccccc1CNC(=O)C[C@H]1C[C@@H]2c3cc(NC(=O)Nc4ccc(C(F)(F)F)cc4)ccc3O[C@@H]2[C@H](CO)O1	i	i	i	nt	nt	nt	nt
CO[C@@H]1CN(C)C(=O)c2cc(NC(=O)c3ccc(F)cc3)ccc2OC[C@@H](C)N(C(=O)CN(C)C)C[C@H]1C	i	i	i	nt	nt	nt	nt
COc1ccc(NC(=O)N(C)C[C@@H]2OCCCC[C@@H](C)Oc3ccc(NC(=O)Nc4ccc(C(F)(F)F)cc4)cc3C(=O)N([C@H](C)CO)C[C@H]2C)cc1	i	i	i	nt	nt	nt	nt
C[C@@H]1CCCCO[C@@H](CN(C)Cc2ccc(C(F)(F)F)cc2)[C@@H](C)CN([C@H](C)CO)C(=O)c2cc(NC(=O)C3CCCCC3)ccc2O1	i	i	i	nt	nt	nt	nt
COC(=O)C[C@@H]1CC[C@@H]2[C@H](COC[C@H](O)CN2C(=O)Nc2ccccc2OC)O1	i	i	nt	nt	nt	nt	nt
COC(=O)C[C@H]1CC[C@H](NS(=O)(=O)c2ccc(OC)cc2)[C@@H](CO)O1	i	i	i	nt	nt	nt	nt
COc1ccc(S(=O)(=O)N(C)C[C@H]2OCCCC[C@H](C)Oc3ccc(NS(=O)(=O)c4ccc(C)cc4)cc3C(=O)N([C@@H](C)CO)C[C@@H]2C)cc1	?	i	i	100.7	i	i	i
Cc1cccc(-c2ccc([C@@H]3[C@H](CO)N4CCCCN(Cc5cncnc5)C[C@@H]34)cc2)c1	i	i	nt	nt	nt	nt	nt
CC(C)NC(=O)Nc1ccc2c(c1)C(=O)N([C@@H](C)CO)C[C@@H](C)[C@H](CN(C)CC1CCCCC1)OCCCC[C@@H](C)O2	i	i	i	nt	nt	nt	nt
CN(C)C(=O)c1ccc(-c2ccc([C@H]3[C@H]4CN(C(=O)C5CCC5)CCCCN4[C@H]3CO)cc2)cc1	i	nt	nt	nt	nt	nt	nt
CC(C)CC#Cc1ccc2c(c1)O[C@H](CN(C)C(=O)C1CC1)[C@@H](C)CN([C@H](C)CO)S2(=O)=O	i	i	nt	nt	nt	nt	nt
OC[C@@H]1[C@H](c2ccc(C3=CCCC3)cc2)[C@H]2CN(CCC(F)(F)F)CCCCN12	103	nt	nt	100	i	i	103
SMILES	T cruzi growth-1	GASC1 inh	IDH1 mut inh	T cruzi growth-2	T cruzi growth-3	NIH3T3 tox	3T3 cytotox 2
O=C(c1ccccc1F)N1CC[C@@H]2[C@H](CO)Nc3ccc(-c4ccccc4)cc3[C@@H]21	i	i	nt	nt	nt	nt	nt
CC(C)C(C(=O)O)N1C(=O)/C(=C/c2ccccc2)SC1=S (stereo unspecified)	nt	nt	i	nt	nt	nt	nt
O=C(N[C@@H]1C=C[C@H](CC(=O)N2CCc3ccccc3C2)O[C@@H]1CO)C1CCOCC1	nt	i	nt	nt	nt	nt	nt
C[C@H](CO)N1C[C@H](C)[C@H](CN(C)C(=O)Cc2ccncc2)Oc2cc(C#Cc3ccccc3F)ccc2S1(=O)=O	nt	i	i	nt	nt	nt	nt
CCC(=O)N1CCCCN2[C@H](CO)[C@H](c3ccc(C#Cc4ccccc4F)cc3)[C@@H]2C1	120	i	nt	99	i	69	58
C[C@H](CO)N1C[C@H](C)[C@@H](CN(C)C)Oc2cc(C#CC3CC3)ccc2S1(=O)=O	i	i	i	nt	nt	nt	nt
O=C(C[C@@H]1CC[C@H]2[C@@H](COC[C@@H](O)CN2Cc2ccc(Oc3ccccc3)cc2)O1)Nc1nccs1	116.6	i	nt	101.2	i	i	97.4
C/C=C/c1ccc2c(c1)O[C@@H](CN(C)CCC)[C@@H](C)CN([C@@H](C)CO)S2(=O)=O	i	i	i	nt	nt	nt	nt
C[C@@H](NC(=O)[C@@H]1[C@@H](CO)[C@@H]2Cn3c(ccc(-c4cccnc4)c3=O)[C@@H]2N1C)c1ccccc1	i	i	nt	nt	nt	nt	nt
COc1cccc(S(=O)(=O)N(C)C[C@H]2Oc3ncc(C#CCC(C)C)cc3C(=O)N([C@H](C)CO)C[C@@H]2C)c1	102	i	nt	106	i	i	60
CC(C)C#Cc1ccc([C@@H]2[C@H](CO)N3CCCCN(S(=O)(=O)Cc4ccccc4)C[C@@H]23)cc1	102	i	nt	104	i	47	105
O=C(c1cccc(F)c1)N1CCCCN2[C@@H](CO)[C@@H](c3ccc(-c4cccnc4)cc3)[C@@H]2C1	i	i	nt	nt	nt	nt	nt
C[C@H]1CN([C@@H](C)CO)C(=O)c2cc(-c3ccccc3)cnc2O[C@@H]1CN(C)C(=O)Cc1ccccn1	i	i	nt	nt	nt	nt	nt
COc1cccc(-c2ccc3c(c2)[C@H]2[C@H](CCN2S(=O)(=O)c2cn(C)cn2)[C@@H](CO)N3)c1	i	i	nt	nt	nt	nt	nt
OC[C@H]1[C@@H](c2ccc(C3=CCCC3)cc2)[C@@H]2CN(Cc3ccncc3)CCCCN12	i	i	nt	nt	nt	nt	nt
